Laboratory results reported in article PMC9514064 (Protein Science : A Publication of the Protein Society, 2022).
Where “and” joins values, the source holds several entries; their conditions need not be identical. Equal values may be shown once. Read-outs that look alike come from different tables or passages of the source.

Tests used:
Bha TRAP12 [1] = target: T1, Bha TRAP12 (Halalkalibacterium halodurans, UniProt Q9KCC6); assay: Isothermal titration calorimetry, Trp into TRAP; assay type: binding, B. halodurans; details: ITC 25°C, two-sites model
T1 sequence (Q9KCC6 1-76): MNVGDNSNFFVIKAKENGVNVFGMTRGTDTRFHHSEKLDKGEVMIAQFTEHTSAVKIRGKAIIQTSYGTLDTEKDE
In short: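 Tag-free protein (C-terminal ENLYFQ left after TEV cleavage), expressed in E. coli BL21(DE3), made Trp-free by Gdn-HCl denaturation, RP-HPLC, refolding and SEC, then dialysed into buffer A (100 mM NaCl, 50 mM NaPO₄, pH 8.0). 293 μM Trp (in dialysate) titrated into 23 μM protomers, 25°C, 307 rpm. Integrated heats fit to a two-sites model; oligomer concentration corrected via fitted n; 200-sample bootstrap confidence intervals.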

Bha TRAP12 [2] = target: T1, Bha TRAP12; assay type: binding, B. halodurans
In short: (§1)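 Apo protein dialysed into 400 mM ammonium acetate, adjusted to pH 8 with NH₄OH. Samples of 6.0–7.4 μM protein with 0–140 μM Trp were prepared fresh in parallel. Native MS on an Orbitrap UHMR at ~25°C, each point in triplicate with different emitters. Abundances of the 0–12-bound states came from peak areas, with protein concentration corrected by a quadratic independent-sites fit. A 12-site NN model was fit globally by Powell minimisation; uncertainties are SD of three repeats.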

Bst TRAP12 ∆71 = target: T2, Bst TRAP12 ∆71 (Geobacillus stearothermophilus, UniProt Q9X6J6); assay type: binding, B. stearothermophilus
T2 sequence (Q9X6J6 1-69 limits assumed): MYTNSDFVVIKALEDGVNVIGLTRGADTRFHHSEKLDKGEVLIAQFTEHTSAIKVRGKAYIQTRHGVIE
In short: as §1

Bst TRAP11 = target: T3, Bst TRAP11 (Geobacillus stearothermophilus, UniProt Q9X6J6); assay type: binding, B. stearothermophilus
T3 sequence (Q9X6J6 1-74): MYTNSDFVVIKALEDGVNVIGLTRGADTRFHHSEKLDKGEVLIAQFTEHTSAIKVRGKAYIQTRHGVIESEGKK
In short: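 Apo 11-mer protein dialysed into 400 mM ammonium acetate. Samples of 6.0–7.4 μM protein with 0–140 μM Trp (serial dilutions) were prepared fresh in parallel. Native MS on an Orbitrap UHMR at ~25°C. Relative abundances of Trp-bound states came from integrated peak areas, with binding-site concentration corrected by a quadratic independent-sites fit. Populations were fit globally to a nearest-neighbour model (ΔG₀, ΔGα) by Powell minimisation.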

[3] = 1/(αK 0), NN model, dissociation constant for sites with one bound neighbor, ~25°C
[4] = 1/K 0, NN model, dissociation constant for isolated sites, ~25°C
[5] = NN model, sites with 1 occupied neighbor, ~25°C
[6] = NN model, sites with no occupied neighbors, room temperature ~25°C, 400 mM ammonium acetate

SMILES: N[C@@H](Cc1c[nH]c2ccccc12)C(=O)O [Trp, tryptophan]
- n (fitted binding sites), Site 1 (Bha TRAP12 [1]; buffer A): ≈ 1
- n (fitted binding sites), Site 2 (Bha TRAP12 [1]; buffer A): ~ 11
- Kd (Bha TRAP12 [1]; Kd,1 (Site 1), first Trp): 1.8 ± 0.3 µM
- Kd (Bha TRAP12 [2]; [3]): 2.8 ± 0.8 µM
- Kd (Bha TRAP12 [2]; [4]): 720 ± 140 µM
- Cooperativity factor α (Bha TRAP12 [2]; NN model, K N1/K 0, fold increase in affinity with one occupied neighbor): 256 and 256 ± 87
- ΔG 0 + ΔG α (Bha TRAP12 [2]; [5]): -7.6 ± 0.2 kcal/mol
- ΔG 0 (Bha TRAP12 [2]; [6]): -4.3 ± 0.1 kcal/mol
- Kd (Bst TRAP12 ∆71; [3]): 7.8 ± 1.2 µM
- Kd (Bst TRAP12 ∆71; [4]): 217 ± 13 µM
- Cooperativity factor α (Bst TRAP12 ∆71; NN model, K N1/K 0): 28 and 28 ± 5
- ΔG 0 + ΔG α (Bst TRAP12 ∆71; [5]): -7.0 ± 0.1 kcal/mol
- ΔG 0 (Bst TRAP12 ∆71; [6]): -5.00 ± 0.03 kcal/mol
- Kd (Bst TRAP11; [3]): 4.4 ± 1.9 µM
- Kd (Bst TRAP11; [4]): 36 ± 12 µM
- Cooperativity factor α (Bst TRAP11; NN model, K N1/K 0): 8 and 8 ± 5
- coupling energy ΔG α (Bst TRAP11; NN model, between adjacent sites): −1.2 ± 0.3 kcal mol^−1 interaction^−1
- ΔG 0 + ΔG α (Bst TRAP11; [5]): -7.3 ± 0.3 kcal/mol
- ΔG 0 (Bst TRAP11; [6]): -6.1 ± 0.2 kcal/mol
